Test results as given in ChEMBL document CHEMBL1137712, “Antidyslipidemic and antioxidative activities of 8-hydroxyquinoline derived novel keto-enamine Schiffs bases” (Eur J Med Chem, 2009).
The source made the active and inactive calls. The calls are words filed in the database; no cut-off is given here.

Experiments:
Rattus norvegicus [1] = experiment: Antidyslipidemic activity against triton-induced hyperlipidemia in Charles Foster rat assessed as reduction in total cholesterol level at 100 mg/kg, po after 18 hrs by spectrophotometry relative to control; type: functional
Method in brief: (§1)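 Male adult Charles Foster rats (200–225 g), six per group. Triton WR-1339 400 mg/kg ip with simultaneous oral dosing at 100 mg/kg in 0.2% w/v gum acacia suspension; diet withdrawn; vehicle controls. At 18 h, thiopentone anaesthesia, retro-orbital blood into EDTA, plasma diluted 1:3 in saline; Tc, Tg, Pl by standard enzymatic kits; Student's t-test versus triton group, P<0.05.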

Rattus norvegicus [2] = experiment: Antidyslipidemic activity against triton-induced hyperlipidemia in Charles Foster rat assessed as reduction in phospholipid level at 100 mg/kg, po after 18 hrs by spectrophotometry relative to control; type: functional; method in brief: as §1
[3] = Antioxidant activity assessed as inhibition microsomal lipid peroxidation at 200 ug/ml by thiobarbituric acid test; type: functional; parameters: scale not given: the % may be the effect or the level left; details: Microsome
Rattus norvegicus [4] = experiment: Antidyslipidemic activity against triton-induced hyperlipidemia in Charles Foster rat assessed as reduction in triglyceride level at 100 mg/kg, po after 18 hrs by spectrophotometry relative to control; type: functional; method in brief: as §1
Rattus norvegicus [5] = experiment: Antidyslipidemic activity in Charles Foster rat hyperlipidemia model assessed as suppression of triton-induced post heparin lipolytic activity at 100 mg/kg, po after 18 hrs by spectrophotometry relative to control; type: functional
Method in brief: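 Post-heparin lipolytic activity in plasma of male Charles Foster rats given triton WR-1339 400 mg/kg ip plus oral dose 100 mg/kg in gum acacia, six per group, sampled at 18 h; assayed spectrophotometrically per Wing and Robinson, expressed as nmol free fatty acid formed/h/ml plasma; triton group compared with control, treated with triton group.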

[6] = Antioxidant activity assessed as inhibition non-enzymatic reactants generated hydroxyl radical production at 200 ug/ml by spectrophotometry; type: functional; parameters: scale not given: the % may be the effect or the level left
Method in brief: (§2)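 Hydroxyl radicals generated non-enzymically from deoxyribose 2.8 mM, FeSO4 2 mM, sodium ascorbate 2.0 mM and H2O2 2.8 mM in 50 mM KH2PO4 pH 7.4, with or without compound, 37 °C for 90 min; MDA measured spectrophotometrically by thiobarbituric acid method, with reference samples and reagent blanks; mannitol reference.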

[7] = Antioxidant activity assessed as inhibition of xanthine-xanthine oxidase generated superoxide anion radical production at 200 ug/ml by spectrophotometry; type: functional; parameters: scale not given: the % may be the effect or the level left
Method in brief: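 Superoxide generated by xanthine, xanthine oxidase 0.04 U and nitroblue tetrazolium in 100 mM phosphate buffer pH 8.2, with or without compound sonicated in buffer; 37 °C for 30 min, stopped with glacial acetic acid; formazan read at 560 nm, percent inhibition from absorption coefficient 7.2 × 10³ M/cm; allopurinol reference.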

Vero = experiment: Cytotoxicity against african green monkey Vero cells; type: cell-based; details: chlorocebus sabaeus
[8] = Cytotoxicity against primary osteoblast cells; type: cell-based
[9] = Antioxidant activity assessed as inhibition microsomal lipid peroxidation at 100 ug/ml by thiobarbituric acid test; type: functional; parameters: scale not given: the % may be the effect or the level left; details: Microsome
[10] = Antioxidant activity assessed as inhibition non-enzymatic reactants generated hydroxyl radical production at 100 ug/ml by spectrophotometry; type: functional; parameters: scale not given: the % may be the effect or the level left; method in brief: as §2
[11] = Antioxidant activity assessed as inhibition of xanthine-xanthine oxidase generated superoxide anion radical production at 20 ug/ml by spectrophotometry; type: functional; parameters: scale not given: the % may be the effect or the level left
Method in brief: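 Superoxide generated enzymatically with xanthine, xanthine oxidase (0.04 U) and nitroblue tetrazolium in 100 mM phosphate buffer, pH 8.2, with or without test sample. Samples sonicated in phosphate buffer before use. Incubated 30 min at 37 °C, then stopped with glacial acetic acid. Formazan read at 560 nm. Percent inhibition calculated using formazan absorption coefficient 7.2 × 10³ M/cm.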

## CC(C)(C)N/C=C1/C=C(C=O)c2cccnc2C1=O
Rattus norvegicus [1]
  Activity: Active
Rattus norvegicus [2]
  Activity: Active
[3]
  Activity: Active
Rattus norvegicus [4]
  Activity: Active
Rattus norvegicus [5]
  Activity: 5%
[6]
  Activity: Active
[7]
  Activity: Active

## CN/C=C1/C=C(C=O)c2cccnc2C1=O
Rattus norvegicus [1]
  Activity: 26%
Rattus norvegicus [2]
  Activity: 25%
[3]
  Activity: Active
Rattus norvegicus [4]
  Activity: 24%
Rattus norvegicus [5]
  Activity: 5%
[6]
  Activity: Active
Vero
  Activity: Non-toxic
[8]
  Activity: Non-toxic
[7]
  Activity: Active

## CCN/C=C1/C=C(C=O)c2cccnc2C1=O
Rattus norvegicus [1]
  Activity: Active
Rattus norvegicus [2]
  Activity: Active
[3]
  Activity: Active
Rattus norvegicus [4]
  Activity: Active
Rattus norvegicus [5]
  Activity: 5%
[6]
  Activity: Active
[7]
  Activity: Active

## CC(C)CCCCN/C=C1/C=C(C=O)c2cccnc2C1=O
Rattus norvegicus [1]
  Activity: Active
Rattus norvegicus [2]
  Activity: Active
[3]
  Activity: inactive
Rattus norvegicus [4]
  Activity: Active
Rattus norvegicus [5]
  Activity: 5%
[6]
  Activity: inactive
[7]
  Activity: inactive

## O=CC1=C/C(=C/NCCN2CCOCC2)C(=O)c2ncccc21
Rattus norvegicus [1]
  Activity: Active
Rattus norvegicus [2]
  Activity: Active
[3]
  Activity: inactive
Rattus norvegicus [4]
  Activity: Active
Rattus norvegicus [5]
  Activity: 5%
[6]
  Activity: inactive
[7]
  Activity: inactive

## Cc1c(C)c2c(c(C)c1O)CC[C@@](C)(CCC[C@H](C)CCC[C@H](C)CCCC(C)C)O2
[9]
  Activity: 47%

## Cc1ccc(C)c(OCCCC(C)(C)C(=O)O)c1 [GEMFIBROZIL]
Rattus norvegicus [1]
  Activity: 36%
Rattus norvegicus [2]
  Activity: 34%
Rattus norvegicus [4]
  Activity: 38%
Rattus norvegicus [5]
  Activity: 27%

## O=CC1=C/C(=C/NCc2ccccc2)C(=O)c2ncccc21
[3]
  Activity: Active
Rattus norvegicus [5]
  Activity: 5%
[6]
  Activity: Active
[7]
  Activity: Active

## OC[C@@H](O)[C@@H](O)[C@H](O)[C@H](O)CO
[10]
  Activity: 50%

## Oc1ncnc2[nH]ncc12
[11]
  Activity: 84%

## O=CC1=C/C(=C/NCCCN2CCOCC2)C(=O)c2ncccc21
Rattus norvegicus [1]
  Activity: Active
Rattus norvegicus [2]
  Activity: Active
[3]
  Activity: inactive
Rattus norvegicus [4]
  Activity: Active
Rattus norvegicus [5]
  Activity: 5%
[6]
  Activity: inactive
[7]
  Activity: inactive

## Cc1ccc(N/C=C2/C=C(C=O)c3cccnc3C2=O)cc1
Rattus norvegicus [1]
  Activity: 23%
Rattus norvegicus [2]
  Activity: 18%
[3]
  Activity: 41%
Rattus norvegicus [4]
  Activity: 25%
Rattus norvegicus [5]
  Activity: 5%
[6]
  Activity: 36%
[7]
  Activity: 44%

## CC(C)N/C=C1/C=C(C=O)c2cccnc2C1=O
Rattus norvegicus [1]
  Activity: Active
Rattus norvegicus [2]
  Activity: Active
[3]
  Activity: 35%
Rattus norvegicus [4]
  Activity: Active
Rattus norvegicus [5]
  Activity: 5%
[6]
  Activity: 38%
[7]
  Activity: 47%
